Experimental data as given in ChEMBL document CHEMBL4689842, “EUbOPEN Chemogenomics Library wave 1” (2021).

Test system: U2OS
Assay: Multiplex assay against U2OS
Format: toxicity, cell-based
Conditions: human
How it was run: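 Phenotypes for tubulin, mitochondrial mass and membrane permeability are expressed as per cents of healthy-nucleus cells. Cells were stained live at seeding with Hoechst33342, BioTracker Green Microtubule Cytoskeleton Dye, MitoTracker Red and Annexin V Alexa Fluor 680, then imaged after compound addition on a CQ1 microscope at 37°C and 5% CO2. Machine-learning gating in CellPathfinder separated Hoechst high-intensity objects from normal cells, divided normal cells by nuclear state (healthy, pyknosed, fragmented) and divided pyknosed cells into mitotic or apoptotic.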

[1] = 12 h, 1 µM, compound concentration 1 uM, replicate 1
[2] = 12 h, 1 µM, compound concentration 1 uM, replicate 2
[3] = 12 h, 10 µM, compound concentration 10 uM, replicate 1
[4] = 12 h, 10 µM, compound concentration 10 uM, replicate 2
[5] = 24 h, 1 µM, compound concentration 1 uM, replicate 1
[6] = 24 h, 1 µM, compound concentration 1 uM, replicate 2
[7] = 24 h, 10 µM, compound concentration 10 uM, replicate 1
[8] = 24 h, 10 µM, compound concentration 10 uM, replicate 2

SMILES: CNC(=O)c1ccc(Nc2nc(OC3CCCC3)c3c(-c4ccc5nc(C)oc5c4)c[nH]c3n2)c(OC)c1
- Population Apoptotic (%) [1]: 36%
- Population Fragmented Nuclei (%) [1]: 10%
- Population Healthy Nuclei (%) [1]: 64%
- Population Hoechst High Intensity Objects (%) [1]: 2%
- Population Membrane Permeable-Phenotype (%) [1]: 58%
- Population Mitochondria Different-Phenotype (%) [1]: 45%
- Population Mitotic Cells (%) [1]: 63%
- Population Normal (%) [1]: 97%
- Population Pyknosed Nuclei (%) [1]: 25%
- Population Apoptotic (%) [2]: 30%
- Population Fragmented Nuclei (%) [2]: 14%
- Population Healthy Nuclei (%) [2]: 72%
- Population Hoechst High Intensity Objects (%) [2]: 6%
- Population Membrane Permeable-Phenotype (%) [2]: 63%
- Population Mitochondria Different-Phenotype (%) [2]: 40%
- Population Mitotic Cells (%) [2]: 70%
- Population Normal (%) [2]: 93%
- Population Pyknosed Nuclei (%) [2]: 13%
- Population Tubulin-Different-Phenotype (%) [2]: 100%
- Population Apoptotic (%) [3]: 30%
- Population Fragmented Nuclei (%) [3]: 1%
- Population Healthy Nuclei (%) [3]: 87%
- Population Hoechst High Intensity Objects (%) [3]: 1%
- Population Membrane Permeable-Phenotype (%) [3]: 62%
- Population Mitochondria Different-Phenotype (%) [3]: 18%
- Population Mitotic Cells (%) [3]: 70%
- Population Normal (%) [3]: 98%
- Population Pyknosed Nuclei (%) [3]: 11%
- Population Tubulin-Different-Phenotype (%) [3]: 90%
- Population Apoptotic (%) [4]: 25%
- Population Fragmented Nuclei (%) [4]: 22%
- Population Healthy Nuclei (%) [4]: 72%
- Population Hoechst High Intensity Objects (%) [4]: 22%
- Population Membrane Permeable-Phenotype (%) [4]: 54%
- Population Mitochondria Different-Phenotype (%) [4]: 26%
- Population Mitotic Cells (%) [4]: 75%
- Population Normal (%) [4]: 77%
- Population Pyknosed Nuclei (%) [4]: 4%
- Population Tubulin-Different-Phenotype (%) [4]: 65%
- Population Apoptotic (%) [5]: 89%
- Population Fragmented Nuclei (%) [5]: 12%
- Population Healthy Nuclei (%) [5]: 8%
- Population Hoechst High Intensity Objects (%) [5]: 5%
- Population Membrane Permeable-Phenotype (%) [5]: 92%
- Population Mitochondria Different-Phenotype (%) [5]: 84%
- Population Mitotic Cells (%) [5]: 10%
- Population Normal (%) [5]: 94%
- Population Pyknosed Nuclei (%) [5]: 79%
- Population Tubulin-Different-Phenotype (%) [5]: 100%
- Population Apoptotic (%) [6]: 60%
- Population Fragmented Nuclei (%) [6]: 25%
- Population Healthy Nuclei (%) [6]: 48%
- Population Hoechst High Intensity Objects (%) [6]: 11%
- Population Membrane Permeable-Phenotype (%) [6]: 65%
- Population Mitochondria Different-Phenotype (%) [6]: 73%
- Population Mitotic Cells (%) [6]: 40%
- Population Normal (%) [6]: 88%
- Population Pyknosed Nuclei (%) [6]: 25%
- Population Apoptotic (%) [7]: 43%
- Population Fragmented Nuclei (%) [7]: 6%
- Population Healthy Nuclei (%) [7]: 73%
- Population Hoechst High Intensity Objects (%) [7]: 1%
- Population Membrane Permeable-Phenotype (%) [7]: 43%
- Population Mitochondria Different-Phenotype (%) [7]: 18%
- Population Mitotic Cells (%) [7]: 56%
- Population Normal (%) [7]: 98%
- Population Pyknosed Nuclei (%) [7]: 20%
- Population Tubulin-Different-Phenotype (%) [7]: 71%
- Population Apoptotic (%) [8]: 62%
- Population Fragmented Nuclei (%) [8]: 23%
- Population Healthy Nuclei (%) [8]: 67%
- Population Hoechst High Intensity Objects (%) [8]: 14%
- Population Membrane Permeable-Phenotype (%) [8]: 30%
- Population Mitochondria Different-Phenotype (%) [8]: 28%
- Population Mitotic Cells (%) [8]: 37%
- Population Normal (%) [8]: 85%
- Population Pyknosed Nuclei (%) [8]: 8%
- Population Tubulin-Different-Phenotype (%) [8]: 55%
